Experiment [1] has as its system Staphylococcus aureus. In words: Concentration required for 90% inhibitory activity against methicillin-resistant Staphylococcus aureus. Format: functional. The essentials:
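Panel of 58 MRSA strains tested by NCCLS broth method in Mueller-Hinton broth with 2% NaCl. Inoculum about 5×10⁵ CFU/mL, 35 °C for 24 h. MICs read as no visible growth, and MIC90 derived across the panel.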

Experiment [2] concerns Staphylococcus aureus. In words: Minimum inhibitory concentration against methicillin-resistant Staphylococcus aureus (MRSA) A27223. Format: functional. The essentials: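 Broth microdilution per NCCLS in Mueller-Hinton broth with 2% NaCl. Inoculum about 5×10⁵ CFU/mL, incubated at 35 °C for 24 h. MIC is the lowest drug concentration that inhibits all visible growth.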
Experiment [3] relates to Staphylococcus aureus. In words: Minimum inhibitory concentration against methicillin-resistant Staphylococcus aureus (MRSA) A27223 in the presence of 50% calf serum. It is filed as functional. The essentials:
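NCCLS broth MIC in Mueller-Hinton broth with 2% NaCl plus 50% calf serum. Inoculum about 5×10⁵ CFU/mL, incubated at 35 °C for 24 h. Read as the lowest concentration with no visible growth.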

Experiment [4] in a line: Concentration required for the inhibitory activity against PBP2a.
Experiment [5] has as its system Staphylococcus aureus. In words: Dose required for protective activity against methicillin-resistant Staphylococcus aureus (MRSA) A27223 in mouse following i.m. administration. The note with it: im, read-out: PD50.
For experiment [6], the system named is Staphylococcus aureus. In words: Minimum inhibitory concentration against Staphylococcus aureus / Homo MR A27621. It is filed as functional. The essentials:
(§1)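 Broth MIC under NCCLS standard conditions in Mueller-Hinton broth plus 2% NaCl. Inoculum was about 5×10⁵ CFU/mL, incubated at 35 °C for 24 h. The endpoint was the lowest drug concentration inhibiting all visible growth. Where the line states it, 50% calf serum was added.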

Experiment [7] deals with Staphylococcus epidermidis. In words: Minimum inhibitory concentration against Staphylococcus epidermidis / Imipenem A27368. It is filed as functional. Summed up:
(§2)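 Broth dilution MIC under standard NCCLS-recommended conditions. The MIC was read as the lowest drug concentration giving no visible growth. Where the line states it, 50% calf serum was added.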

The subject of experiment [8] is Staphylococcus haemolyticus. Put plainly: Minimum inhibitory concentration against Staphylococcus haemolyticus / Homo MR A27229. Format: functional. Summed up:
as §2

Experiment [9] deals with Streptococcus pneumoniae. In words: Minimum inhibitory concentration against Streptococcus pneumoniae / Pen.I A27881. It is filed as functional. The essentials:
as §2

Experiment [10] has as its system Staphylococcus aureus. Put plainly: Minimum inhibitory concentration against Staphylococcus aureus / Homo MR A27226. Format: functional. Summed up: as §1
The subject of experiment [11] is Staphylococcus aureus. In words: Minimum inhibitory concentration against Staphylococcus aureus A9606 with 50% calf serum. It is filed as functional. The essentials: as §2
For experiment [12], the system named is Staphylococcus aureus. In words: Minimum inhibitory concentration against Staphylococcus aureus / Hetero MR A27217. Format: functional. The essentials:
as §1

Experiment [13] relates to Staphylococcus aureus. Put plainly: Minimum inhibitory concentration against Staphylococcus aureus / + 50% calf serum A27223. It is filed as functional. The essentials:
as §1

Experiment [14] concerns Enterococcus faecalis. Put plainly: Minimum inhibitory concentration against Enterococcus faecalis A20688. Format: functional. Summed up: as §2
The subject of experiment [15] is Staphylococcus haemolyticus. In words: Minimum inhibitory concentration against Staphylococcus haemolyticus A21638. It is filed as functional. Summed up:
as §2

Experiment [16] has as its system Staphylococcus aureus. In words: Minimum inhibitory concentration against Staphylococcus aureus / MR. P- A27225. Format: functional. Summed up: as §1
Experiment [17] concerns Staphylococcus aureus. In words: Minimum inhibitory concentration against Staphylococcus aureus / Homo MR A27223. Format: functional. The essentials:
as §1

Experiment [18] relates to Staphylococcus aureus. In words: Minimum inhibitory concentration against Staphylococcus aureus / Homo MR A27295. Format: functional. The essentials: as §1
Experiment [19] deals with Staphylococcus epidermidis. In words: Minimum inhibitory concentration against Staphylococcus epidermidis / MR A25783. It is filed as functional. The essentials:
as §2

In another experiment the test system is Streptococcus pyogenes. In words: Minimum inhibitory concentration against Streptococcus pyogenes Todd Hewitt A9604. Format: functional. The essentials: as §2
Experiment [20] deals with Staphylococcus aureus. Put plainly: Minimum inhibitory concentration against Staphylococcus aureus / Pen.+ A9606. It is filed as functional. Summed up: as §2
For experiment [21], the system named is Staphylococcus aureus. In words: Minimum inhibitory concentration against Staphylococcus aureus / Pen.- A9497. Format: functional. The essentials:
as §2

For experiment [22], the system named is Staphylococcus aureus. Put plainly: Minimum inhibitory concentration against Staphylococcus aureus / Hetero MR A27218. Format: functional. Summed up: as §1
Experiment [23] has as its system Enterococcus faecium. In words: Minimum inhibitory concentration against Enterococcus faecium A24885. It is filed as functional. The essentials:
as §2

For experiment [24], the system named is Streptococcus pneumoniae. In words: Minimum inhibitory concentration against penicillin resistant Streptococcus pneumoniae A28272. Format: functional.
Experiment [25] relates to Staphylococcus aureus. Put plainly: Minimum inhibitory concentration against Staphylococcus aureus A27218 with 50% calf serum. Format: functional. The essentials:
as §1

The test system of experiment [26] is Staphylococcus epidermidis. Put plainly: Minimum inhibitory concentration against Staphylococcus epidermidis A24548. It is filed as functional. The essentials:
as §2

Experiment [27] has as its system Staphylococcus aureus. Put plainly: Minimum inhibitory concentration against Staphylococcus aureus A20241 /MS/Pen. Format: functional. Summed up: as §2
The test system of experiment [28] is Enterococcus faecium. In words: Minimum inhibitory concentration against Enterococcus faecium Amp. R. Vanco. S A28156. Format: functional. The essentials:
as §2

The subject of experiment [29] is Enterococcus faecalis. Put plainly: Minimum inhibitory concentration against Enterococcus faecalis A20688 with 50% calf serum. It is filed as functional. Summed up:
as §2

These results are taken from ChEMBL document CHEMBL1134236, “Anti-MRSA cephems. Part 1: C-3 substituted thiopyridinium derivatives” (Bioorg Med Chem Lett, 2001).

pIC50: −log10 of the molar value. Converted amounts (≈) assume the structure as drawn. Some results are limits rather than exact numbers.

`NC(CCC[n+]1ccc(SCC2=C(C(=O)[O-])N3C(=O)[C@@H](NC(=O)CSc4cc(Cl)ccc4Cl)[C@H]3SC2)cc1)C(=O)O` (stereo partly specified): the MIC90 in the experiment on Staphylococcus aureus [1] was 3.5 µg/mL (≈ 5.32 µM). Further, the minimal inhibitory concentration (MIC) in the experiment on Staphylococcus aureus [2] turned out to be 1 µg/mL (≈ 1.52 µM); with Staphylococcus aureus [3], 4 µg/mL. The molecule further had a pIC50 in experiment [4] of 5.55. Besides, in the experiment on Staphylococcus aureus [5], the ED50 amounted to 4.1 mg/kg.
In the case of `Cc1cc(SCC2=C(C(=O)[O-])N3C(=O)[C@@H](NC(=O)CSc4cc(Cl)ccc4Cl)[C@H]3SC2)cc(CCC(=O)O)[n+]1Cc1cccs1`, the MIC turned out to be 4 µg/mL (≈ 5.52 µM) in the experiment on Staphylococcus aureus [2] and 8 µg/mL in the experiment with Staphylococcus aureus [3]. Moreover, in the experiment on Staphylococcus aureus [5], the ED50 is greater than 23 mg/kg.
On to `Cc1cc(SCC2=C(C(=O)O)N3C(=O)[C@@H](NC(=O)CSc4cc(Cl)ccc4Cl)[C@H]3SC2)cc(CCC(=O)O)[n+]1CCN.O=C(O)C(F)(F)F.O=C([O-])C(F)(F)F`, for which the MIC in the experiment with Staphylococcus aureus [2] and in the experiment on Staphylococcus aureus [3] was 2 µg/mL each time. The ED50 with Staphylococcus aureus [5] amounted to 3.9 mg/kg.
Regarding `NCCC[n+]1ccc(SCC2=C(C(=O)O)N3C(=O)[C@@H](NC(=O)CSc4cc(Cl)ccc4Cl)[C@H]3SC2)cc1CCCC(=O)O.O=C(O)C(F)(F)F.O=C([O-])C(F)(F)F`, the MIC with Staphylococcus aureus [6] was 0.5 µg/mL; in [7], 0.125 µg/mL; in experiment [8] it was 1 µg/mL; in the experiment on Streptococcus pneumoniae [9] it was 0.007 µg/mL; in the experiment with Staphylococcus aureus [10] it was 0.25 µg/mL; in the experiment on Staphylococcus aureus [11] it was 0.25 µg/mL. The MIC in the experiment with Staphylococcus aureus [12] was 0.25 µg/mL; in the experiment on Staphylococcus aureus [13] it was 2 µg/mL; against Enterococcus faecalis [14] it was 0.25 µg/mL; in experiment [15], 0.03 µg/mL; with Staphylococcus aureus [16] it was 0.5 µg/mL; against Staphylococcus aureus [17], 0.5 µg/mL. In addition, the MIC in the experiment with Staphylococcus aureus [18] came out at 1 µg/mL; in experiment [19], 0.03 µg/mL; against Streptococcus pyogenes, 0.0005 µg/mL; in the experiment with Staphylococcus aureus [20] it was 0.06 µg/mL; in the experiment on Staphylococcus aureus [21], 0.001 µg/mL; against Staphylococcus aureus [2] it was 0.5 µg/mL. Moreover, the minimum inhibitory concentration (MIC) was 0.5 µg/mL with Staphylococcus aureus [22]; 1 µg/mL in the experiment on Enterococcus faecium [23]; 0.06 µg/mL in the experiment with Streptococcus pneumoniae [24]; 0.5 µg/mL in the experiment with Staphylococcus aureus [25]; 4 µg/mL in the experiment on Staphylococcus aureus [3]; 0.015 µg/mL in [26]. Besides, the MIC against Staphylococcus aureus [27] came out at 0.06 µg/mL; against Enterococcus faecium [28] it was 32 µg/mL; against Enterococcus faecalis [29], 1 µg/mL. The molecule also came in with an MIC90 against Staphylococcus aureus [1] of 4 µg/mL. The pIC50 in experiment [4] was 5.47. Also, the ED50 in the experiment with Staphylococcus aureus [5] was 5.1 mg/kg.
`Cc1cc(SCC2=C(C(=O)[O-])N3C(=O)[C@@H](NC(=O)CSc4cc(Cl)ccc4Cl)[C@H]3SC2)cc(CCc2ccccc2)[n+]1CCS(=O)(=O)O`: the MIC amounted to 2 µg/mL (≈ 2.6 µM) against Staphylococcus aureus [2] and 4 µg/mL in the experiment on Staphylococcus aureus [3]. Besides, the ED50 with Staphylococcus aureus [5] was greater than 25 mg/kg.
Consider `Cc1cc(SCC2=C(C(=O)[O-])N3C(=O)[C@@H](NC(=O)CSc4cc(Cl)ccc4Cl)[C@H]3SC2)cc(CCc2ccc(Cl)s2)[n+]1CC[C@@H](O)C(=O)O`, for which the MIC with Staphylococcus aureus [2] was 8 µg/mL (≈ 9.96 µM); with Staphylococcus aureus [3], 8 µg/mL. In addition, the ED50 in the experiment on Staphylococcus aureus [5] is greater than 23 mg/kg.
As to `Cc1cc(SCC2=C(C(=O)O)N3C(=O)[C@@H](NC(=O)CSc4cc(Cl)ccc4Cl)[C@H]3SC2)cc(CCC(=O)O)[n+]1CCCN.O=C(O)C(F)(F)F.O=C([O-])C(F)(F)F`, the MIC in the experiment with Staphylococcus aureus [6] was determined as 1 µg/mL; in [7] it was 0.5 µg/mL; in experiment [8] it was 2 µg/mL; against Streptococcus pneumoniae [9] it was 0.06 µg/mL; in the experiment with Staphylococcus aureus [10], 0.5 µg/mL; in the experiment on Staphylococcus aureus [11], 0.25 µg/mL. Moreover, the MIC against Staphylococcus aureus [12] stood at 0.5 µg/mL; in the experiment with Staphylococcus aureus [13], 4 µg/mL; against Enterococcus faecalis [14] it was 0.5 µg/mL; in experiment [15], 0.125 µg/mL; against Staphylococcus aureus [16], 0.5 µg/mL; against Staphylococcus aureus [17], 1 µg/mL. The MIC against Staphylococcus aureus [18] stood at 2 µg/mL; in experiment [19], 0.25 µg/mL; with Streptococcus pyogenes, 0.0005 µg/mL; in the experiment with Staphylococcus aureus [20] it was 0.125 µg/mL; in the experiment with Staphylococcus aureus [21], 0.007 µg/mL; with Staphylococcus aureus [2] (Staphylococcus aureus, read-out: MIC) it was 1 µg/mL. Moreover, the minimum inhibitory concentration (MIC) is 0.5 µg/mL against Staphylococcus aureus [22]; 2 µg/mL in the experiment with Enterococcus faecium [23]; 0.25 µg/mL against Streptococcus pneumoniae [24]; 1 µg/mL against Staphylococcus aureus [25]; 4 µg/mL with Staphylococcus aureus [3]; 0.03 µg/mL in [26]. The values for the MIC in the experiment on Staphylococcus aureus [27], in the experiment on Enterococcus faecium [28] and against Enterococcus faecalis [29] were 0.25 µg/mL, 64 µg/mL and 4 µg/mL, respectively. In the experiment with Staphylococcus aureus [5], the ED50 amounted to 2.5 mg/kg.
For `Cc1cc(SCC2=C(C(=O)[O-])N3C(=O)[C@@H](NC(=O)CSc4cc(Cl)ccc4Cl)[C@H]3SC2)cc(CCC(=O)O)[n+]1CCc1cccs1`, the MIC in the experiment with Staphylococcus aureus [2] worked out at 4 µg/mL (≈ 5.41 µM); in the experiment on Staphylococcus aureus [3], 8 µg/mL. Moreover, in the experiment with Staphylococcus aureus [5], the ED50 was greater than 23 mg/kg.
As to `C=CCCc1cc(SCC2=C(C(=O)[O-])N3C(=O)[C@@H](NC(=O)CSc4cc(Cl)ccc4Cl)[C@H]3SC2)cc(C)[n+]1CC[C@@H](O)C(=O)O`, the MIC against Staphylococcus aureus [2] came out at 4 µg/mL (≈ 5.61 µM); in the experiment on Staphylococcus aureus [3], 8 µg/mL. In addition, the ED50 with Staphylococcus aureus [5] came out at 19.2 mg/kg.

What is called MIC90 is the lowest concentration that inhibits either 90% of growth or 90% of the strains tested, depending on the study. The low end stands for higher susceptibility, the high end for lower susceptibility. The MIC is the lowest concentration that inhibits growth of the organism. One may read the pIC50 as the IC50 on a negative log10 scale, so that one unit is a factor of ten.
